In the library only some 2% were active in any assay of this set; here they are far more common.
PLC-beta3 inh: inhibitors of human phospholipase C beta3; AID 720704; 370,000 tested, 0.18% active; Purified PLC-beta3, fluorogenic substrate, fluorescence; Q01970; inhibition, % at 12.2 µM; in the data active = inhibition above about 11%
Target sequence (Q01970 whole entry, looked up): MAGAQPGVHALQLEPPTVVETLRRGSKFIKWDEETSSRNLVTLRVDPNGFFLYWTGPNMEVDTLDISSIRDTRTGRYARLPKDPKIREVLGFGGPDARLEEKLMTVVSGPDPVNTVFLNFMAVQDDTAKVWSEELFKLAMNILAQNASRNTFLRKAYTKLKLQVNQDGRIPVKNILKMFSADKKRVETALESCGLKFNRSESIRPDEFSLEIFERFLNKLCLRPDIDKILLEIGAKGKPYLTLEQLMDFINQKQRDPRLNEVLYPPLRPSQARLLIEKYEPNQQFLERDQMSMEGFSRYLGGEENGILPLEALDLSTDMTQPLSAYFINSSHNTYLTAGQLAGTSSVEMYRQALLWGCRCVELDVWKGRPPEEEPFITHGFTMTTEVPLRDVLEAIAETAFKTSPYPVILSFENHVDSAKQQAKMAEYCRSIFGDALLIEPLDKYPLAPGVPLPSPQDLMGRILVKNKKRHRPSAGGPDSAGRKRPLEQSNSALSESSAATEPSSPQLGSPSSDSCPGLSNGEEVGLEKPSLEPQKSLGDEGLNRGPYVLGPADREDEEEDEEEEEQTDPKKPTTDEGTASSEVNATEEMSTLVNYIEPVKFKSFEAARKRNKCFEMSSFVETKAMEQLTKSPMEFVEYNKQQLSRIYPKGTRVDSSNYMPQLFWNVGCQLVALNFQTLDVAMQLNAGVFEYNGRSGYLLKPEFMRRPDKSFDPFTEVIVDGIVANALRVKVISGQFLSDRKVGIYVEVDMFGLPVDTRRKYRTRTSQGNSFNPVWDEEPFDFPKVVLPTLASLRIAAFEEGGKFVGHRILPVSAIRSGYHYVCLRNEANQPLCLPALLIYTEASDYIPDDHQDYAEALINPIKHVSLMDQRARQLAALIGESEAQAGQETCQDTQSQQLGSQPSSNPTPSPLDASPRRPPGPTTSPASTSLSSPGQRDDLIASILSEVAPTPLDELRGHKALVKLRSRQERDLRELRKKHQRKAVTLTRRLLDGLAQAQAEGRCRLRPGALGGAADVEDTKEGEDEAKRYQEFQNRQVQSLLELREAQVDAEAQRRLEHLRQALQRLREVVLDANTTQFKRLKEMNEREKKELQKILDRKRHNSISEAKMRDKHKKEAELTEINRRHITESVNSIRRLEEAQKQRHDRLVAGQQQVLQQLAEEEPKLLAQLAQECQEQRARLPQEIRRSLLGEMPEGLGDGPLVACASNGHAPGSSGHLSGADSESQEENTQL
VIM-2 inh: inhibitors of Pseudomonas aeruginosa VIM-2 metallo-beta-lactamase; purified VIM-2, nitrocefin hydrolysis, epi-absorbance fluorescence; inhibition, % at 5.6 µM; 290,000 tested, 0.89% active; AID 1527;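 active = inhibition above the mean of all tested compounds plus 3 SD, cutoff set per screening run, cut at about 7.5% in these data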;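 also: red hydrolysis product quenches plate fluorescence so inhibitors raise well fluorescence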
IMP-1 inh-1: blocks Pseudomonas aeruginosa IMP-1 metallo-beta-lactamase. purified IMP-1, nitrocefin hydrolysis, epi-absorbance fluorescence. inhibition, % at 5.6 µM. 290,000 tested, 0.45% active. AID 1556;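 active = inhibition above the mean plus 3 SD of all compounds in the same screening run, cut at about 4.5% in these data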
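system = purified recombinant IMP-1 beta-lactamase | amount = 0.2 nM IMP-1, as dispensed | medium = HEPES buffer pH 7.1 with ZnSO4 and Brij 35 | times = 25 °C, 15 min preincubation, 25 min reaction | detection = plate fluorescence quenching by hydrolysis product, ex 480/em 530 nm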
PLC-gamma1 inh: PLC-gamma1 (human) inhibition, primary screen. P19174. purified PLC-gamma1, fluorogenic substrate, fluorescence. inhibition, % at 12.2 µM. 370,000 tested, 0.84% active. AID 720700; in the data active = inhibition above about 9.5%
PvdQ inh: blocks Pseudomonas aeruginosa PvdQ acylase activity. purified PvdQ acylase, fluorescence plate reader. inhibition, % at 10 µM. 340,000 tested, 0.063% active. AID 488965; in the data active = inhibition above about 30%, passing the limit was not always enough
IMP-1 inh-2: selectivity counter-screen for VIM-2 inhibitors: IMP-1 metallo-beta-lactamase inhibitors; shares compounds with VIM-2 inh; 1,300 tested, under 10 active; purified IMP-1, nitrocefin hydrolysis, epi-absorbance fluorescence; inhibition, % at 5.6 µM; call rule not given here
VIM-2 FRET inh: VIM-2 FRET inhibition, artifact counter-screen | inhibition, % at 5.6 µM | shares compounds with VIM-2 inh | 1,300 tested, 23% active | purified VIM-2, CCF2 FRET substrate hydrolysis;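 active = inhibition above the mean of all tested compounds plus 3 SD, cut at about 19% in these data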
TEM-1 inh: TEM-1 inhibition, counter-screen for VIM-2 inhibitors; shares compounds with VIM-2 inh; Purified TEM-1, nitrocefin hydrolysis, epi-absorbance fluorescence; inhibition, % at 5.6 µM; 1,300 tested, 3% active;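 active = inhibition above that campaign's mean inhibition plus 3 SD, cut at about 0.46% in these data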
VIM-2 confirm 2: confirmation of P. aeruginosa VIM-2 metallo-beta-lactamase inhibitors; AID 2187; purified VIM-2, nitrocefin hydrolysis, epi-absorbance; 1,300 tested, 96% active; shares compounds with VIM-2 inh; inhibition, % at 5.6 µM;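 active = inhibition of the VIM-2 beta-lactamase enzyme above about 11% from the earlier first-round screen, limit read from the data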
Each line names hits and unclear results; the compound was inactive in the other large screens (follow-up assays come after a bar, where shown).

COc1ccc(C(=O)CCC(=O)Nc2cccc(Cl)c2)cc1	none
CCCOc1ccc(N2CC(C(=O)Nc3ccc(N4CCOCC4)cc3)CC2=O)cc1 (centres undefined)	none
O=C(NCCc1ccc(F)cc1)c1cc2ccccn2n1	none (no result: VIM-2 inh, IMP-1 inh-1, PvdQ inh)
CCN1CCN(Cc2c(O)ccc3c2O/C(=C\c2ccccc2)C3=O)CC1	VIM-2 inh 30.0 | IMP-1 inh-2 inactive | VIM-2 FRET inh inactive | TEM-1 inh inactive | VIM-2 confirm 2 43.9
COc1cccc(CO[C@H]2C=C[C@@H](c3ccccc3)O[C@@H]2CO)c1	none (no result: VIM-2 inh, IMP-1 inh-1, PvdQ inh)
CCCc1cc(=O)oc2cc(C)cc(OC(C)C(=O)NCCCn3ccnc3)c12 (centres undefined)	VIM-2 inh 17.5 | IMP-1 inh-2 inactive | VIM-2 FRET inh inactive | TEM-1 inh inactive | VIM-2 confirm 2 27.8
O=C(c1ccco1)N1N=C(c2ccc(Cl)cc2)CC1c1ccco1 (centres undefined)	VIM-2 inh 35.2 | IMP-1 inh-2 inactive | VIM-2 FRET inh 69.3 | TEM-1 inh inactive | VIM-2 confirm 2 43.6
Cc1cc(OCC(C)CN2CCC(C(O)(c3ccccc3)c3ccccc3)CC2)ccc1Br (centres undefined)	none (no result: VIM-2 inh, IMP-1 inh-1, PvdQ inh)
O=C(CCN1C(=O)CSc2ccccc21)Nc1ccc(C(F)(F)F)cc1	none (no result: VIM-2 inh, IMP-1 inh-1)
Cc1cc(OCC(=O)NCCCN2CCOCC2)c2c(C)c(C)c(=O)oc2c1	VIM-2 inh 26 | IMP-1 inh-2 inactive | VIM-2 FRET inh inactive | TEM-1 inh inactive | VIM-2 confirm 2 36
N#Cc1ccc(CSc2nc(N)cc(N)n2)cc1	none
Cc1ccc(-c2nc(C(=O)NCCCN3CCOCC3)cc3c2[nH]c2ccccc23)cc1	none
C[C@H]1[C@@H](NC(=O)C(c2ccccc2)c2ccccc2)CC[C@@]23CCCN2C(=O)CCC[C@@H]13	none (no result: VIM-2 inh, IMP-1 inh-1, PvdQ inh)
CCOc1ccc(-c2nnc(-c3ccncc3)o2)cc1OCC	VIM-2 inh 23.8 | IMP-1 inh-2 inactive | VIM-2 FRET inh inactive | TEM-1 inh inactive | VIM-2 confirm 2 31.2
CCC1CCCCN1C(=O)c1cc2c(=O)n3cccc(C)c3nc2s1 (centres undefined)	VIM-2 inh 15.3 (no result: PLC-beta3 inh, PLC-gamma1 inh) | IMP-1 inh-2 inactive | VIM-2 FRET inh inactive | TEM-1 inh inactive | VIM-2 confirm 2 20.8
COc1cc(NC(C)CCCN)c2ncccc2c1 (centres undefined)	none (no result: VIM-2 inh, IMP-1 inh-1)
C=CC[n+]1ccn(-c2nc3ccccc3nc2[N-]S(=O)(=O)c2cccs2)c1	VIM-2 inh 22 | IMP-1 inh-2 inactive | VIM-2 FRET inh inactive | TEM-1 inh inactive | VIM-2 confirm 2 16
Cc1cccc(/N=C/c2sc3ccccc3c2O)n1	none
Cc1cc(OCC(=O)Nc2ccc(CN3CCOCC3)cc2)c2c(C)c(C)c(=O)oc2c1	VIM-2 inh 33 | IMP-1 inh-2 inactive | VIM-2 FRET inh inactive | TEM-1 inh inactive | VIM-2 confirm 2 40
S=c1[nH]nc(-c2ccncc2)n1Cc1ccccc1	none
COCC(=O)Nc1nnc(SCC(=O)NCc2cccs2)s1	VIM-2 inh 22 | IMP-1 inh-2 inactive | VIM-2 FRET inh 53 | TEM-1 inh inactive | VIM-2 confirm 2 38
COc1cccc(N2CCc3c(C)nc4ccc(Cl)cc4c32)c1	VIM-2 inh 21.9 | IMP-1 inh-2 inactive | VIM-2 FRET inh inactive | TEM-1 inh inactive | VIM-2 confirm 2 29.5
O=C(CSc1nnc(NC(=O)c2ccccc2F)s1)NCc1ccc(F)cc1	VIM-2 inh 37.9 | IMP-1 inh-2 inactive | VIM-2 FRET inh 61.2 | TEM-1 inh inactive | VIM-2 confirm 2 44.3
O=C(O)c1ccccc1C(=O)c1cccc2ccccc12	VIM-2 inh 31 | IMP-1 inh-2 inactive | VIM-2 FRET inh 54 | TEM-1 inh inactive | VIM-2 confirm 2 35
Nn1c(SCC(=O)Nc2ccc(OCc3ccccc3)cc2)nnc1-c1cc(-c2ccc(F)cc2)n[nH]1	none (no result: VIM-2 inh, IMP-1 inh-1, PvdQ inh)
Cc1c(OCC(=O)NC2CC(C)(C)NC(C)(C)C2)ccc2c3c(c(=O)oc12)CCC3	VIM-2 inh 32.3 | IMP-1 inh-2 inactive | VIM-2 FRET inh inactive | TEM-1 inh inactive | VIM-2 confirm 2 44.2
COc1cccc(CNc2nc(NC(C)C)nc3ccsc23)c1OC	none (no result: VIM-2 inh, IMP-1 inh-1, PvdQ inh)
NC(=O)C1(N2CCCCC2)CCN(S(=O)(=O)c2ccccc2)CC1	none
Cc1cc2cc(CN(CCN(C)C)C(=S)NCc3ccco3)c(=O)[nH]c2cc1C	none
Cc1cccn2c(=O)c3cc(C(=O)NCC(C)C)sc3nc12	VIM-2 inh 14.3 | IMP-1 inh-2 inactive | VIM-2 FRET inh inactive | TEM-1 inh inactive | VIM-2 confirm 2 23.0
Cc1c(OCC(=O)NCCCN2CCCC2=O)ccc2c3c(c(=O)oc12)CCC3	VIM-2 inh 22.6 | IMP-1 inh-2 inactive | VIM-2 FRET inh inactive | TEM-1 inh inactive | VIM-2 confirm 2 29.0
COC(=O)[C@]12C[C@H](CC(=O)N3CCOCC3)C(=O)N(Cc3ccco3)C1=C[C@H](C(C)(C)C)O[C@@H]2C	none (no result: VIM-2 inh, IMP-1 inh-1, PvdQ inh)
CCN1CCN(Cc2c(O)ccc3c2O/C(=C\C=C\c2ccccc2)C3=O)CC1	none
CCOCCCNC(=O)c1cc2c(=O)n3cccc(C)c3nc2s1	VIM-2 inh 16.4 | IMP-1 inh-2 inactive | VIM-2 FRET inh inactive | TEM-1 inh inactive | VIM-2 confirm 2 30.8
CCOC(=O)CC1C(=O)NCCN1C(=O)c1cc2c(=O)n3ccccc3nc2s1 (centres undefined)	none (no result: PLC-beta3 inh, PLC-gamma1 inh, PvdQ inh)
CCCC(=O)Nc1nnc(SCC(=O)NCc2cccs2)s1	VIM-2 inh 20 | IMP-1 inh-2 inactive | VIM-2 FRET inh 44 | TEM-1 inh inactive | VIM-2 confirm 2 33
Cc1cc(C)n(-c2nc(SCC(=O)O)c3c4c(sc3n2)COC(C)(C)C4)n1	VIM-2 inh 14.7 | IMP-1 inh-2 inactive | VIM-2 FRET inh 38.7 | TEM-1 inh inactive | VIM-2 confirm 2 22.5
O=C(NCCc1ccccc1)c1[nH]c(C(F)(F)F)nc1-c1ccccc1	none (no result: VIM-2 inh, IMP-1 inh-1, PvdQ inh)
Cc1cccc(Nc2nnc(SCC(=O)NCc3cccs3)s2)c1	none
COc1ccc(/C=C/S(=O)(=O)NCc2ccc(F)cc2)c(CNC(=O)OC(C)(C)C)c1	none (no result: VIM-2 inh, IMP-1 inh-1, PvdQ inh)
CCCCC(=O)N(Cc1ccccc1)c1ccccc1C(=O)Nc1cc(OC)ccc1OC	none (no result: VIM-2 inh, IMP-1 inh-1, PvdQ inh)
CN1CCN(C(=O)CSc2nc(-c3cccs3)cc(-c3cccs3)c2C#N)CC1	VIM-2 inh 45 (no result: PLC-beta3 inh, PLC-gamma1 inh) | IMP-1 inh-2 inactive | VIM-2 FRET inh inactive | TEM-1 inh inactive | VIM-2 confirm 2 70
Cc1cccn2c(=O)c3cc(C(=O)NCCCOC(C)C)sc3nc12	VIM-2 inh 18.1 | IMP-1 inh-2 inactive | VIM-2 FRET inh inactive | TEM-1 inh inactive | VIM-2 confirm 2 26.4
